This is one part of a sample in which hits are shown more often than they occur.
INS promoter act – activators of insulin promoter-driven GFP, primary screen, imaging, TRM-6 cells, eGFP reporter, cell count. hit rate 0.81% among 130,000. activation, % at 2 µM. plate-scaled: unstimulated 0, stimulated control 100;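 active = activation at 2 µM above a set limit, confirmed on inspection of the cell images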;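 also: share of cells whose green reporter signal exceeds an intensity cutoff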
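System – human fetal islet-derived TRM-6 cells with tamoxifen-inducible insulin promoter–eGFP reporter · Amount – 1,000 cells per well · Schedule – overnight tamoxifen, then two-day compound incubation at 37 °C · Detection – high-content imaging of fixed cells with Hoechst nuclear stain · Read-out – percent cells above green-intensity threshold, converted to percent activation versus plate controls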
* marks the source's active call; other numbers are inactive results.

SMILES	INS promoter act
Cc1ccc(Cn2nnnc2CN2CCC(O)(c3ccc(F)cc3)CC2)cc1	0
COc1ccc(NC(=O)C(CCS(C)(=O)=O)N2C(=O)c3ccccc3C2=O)cc1 (configuration not stated)	-4
O=C(CN1CCCc2ccccc21)NCc1ccccc1Cl	9
CCOc1ccccc1NC(=S)N1CCN(c2nc(-c3ccc(F)cc3)cs2)CC1	5
CCN(CC)c1ccc2c(c1)oc(=O)c1c(Cl)cc(=O)oc12	219
CCN1C(=O)/C(=C\N2CCN(C)CC2)SC1=S	9
CCOC(=O)c1ccc(NC(=S)N2CCSC2c2ccc(Br)cc2)cc1 (configuration not stated)	-3
N#Cc1c(NC(=O)CSc2ncnc3sccc23)oc(-c2ccco2)c1-c1ccco1	-6
O=C1CN(c2ccccc2F)C(=O)CN1c1ccccc1F	412*
Cc1c(O)cc2n(c1=O)-c1ccccc1C2(C)C	235
CCc1cccc(C)c1NC(=O)CSc1nnc(CCCOc2ccc(Cl)cc2Cl)n1C	3
O=C(CCCN1C(=O)c2ccccc2C1=O)NCc1ccco1	239
S=C(Nc1ccc(Cl)cc1)c1sc(N2CCCCC2)nc1N1CCOCC1	8
CCn1c(SC/C=C/c2ccccc2)nnc1-c1cccs1	191
CCN(c1ccc(N=Cc2c(O)n(Cc3ccc(OC)cc3)c(=O)c3ccccc23)cc1)C(C)C	471*
CCOC(=O)N1CCN(C(=O)c2cn(CC)c3ccc(S(=O)(=O)N4CCC(C)CC4)cc3c2=O)CC1	0
Cc1cc(S(=O)(=O)Nc2cccc(O)c2)c(C)s1	-7
COC(=O)c1c(-c2cccc3ccccc23)csc1NC(=O)Cc1ccc(OC)c(OC)c1	-2
Cn1c(NC(=O)Cc2cccc3ccccc23)cc(=O)n(C)c1=O	111
O=S(=O)(/N=C(/Nc1ccccn1)c1ccccc1)c1ccccc1	196*
O=C(CCc1ccc(Oc2cc([N+](=O)[O-])cc([N+](=O)[O-])c2)cc1)NC1CCCC1	3
O=C(NC(=O)c1ccccc1)OCCN1C(=O)c2ccccc2C1=O	6
COc1ccc(-c2nsc(SCC(=O)Nc3cc(C)on3)n2)cc1	2
CC(C)[C@H](NC(N)=O)C(=O)NCCc1ccc(Cl)cc1Cl	-6
Cc1nn(-c2ccc(C(=O)O)cc2)c(C)c1Oc1ccccc1O	8
SMILES	INS promoter act
COc1ccc(OC)c(NC(=O)CNC(=O)Cn2c(C)cc3ccccc3c2=O)c1	-10
Cc1sc(NC(=O)C2CCCO2)c(C#N)c1C (configuration not stated)	-9
Cc1ccc(S(=O)(=O)Nc2ccc(N3CCOCC3)cc2)cc1	81*
CC(c1ccccc1)N1C(=O)c2ccc(C(=O)NCc3ccco3)cc2C1=O (configuration not stated)	440*
O=S(=O)(NCc1cccnc1)c1ccc(Cl)s1	6
CS(=O)(=O)Nc1ccc(C(=O)Nc2cccc([N+](=O)[O-])c2)cc1	6
Cc1cc(C)c2cc(CN(Cc3cccnc3)C(=O)c3ccc(F)cc3)c(Cl)nc2c1	130*
COc1ccc(NC(=O)/C(Cl)=C(/Cl)S(=O)Cc2ccccc2Cl)cn1 (configuration not stated)	669*
Cc1cccc(OCc2nnc(NC(=O)c3cccs3)s2)c1	6
CC1=CC(=O)C=C(C)C1=NOc1ccc([N+](=O)[O-])cc1	-100
O=c1c2ccccc2nnn1CSc1nnc(-c2cccs2)n1Cc1ccccc1	4
CCOP(=O)(c1ccccc1)C(O)c1ccccc1 (configuration not stated)	-3
Cn1c(C(=O)OC(C(=O)NCc2ccco2)c2ccncc2)cc2sccc21 (configuration not stated)	633*
Cc1nc2ncnn2c(N2CCN(C(=O)Cc3cccs3)CC2)c1C	308
CC(C)CNc1cc(Cl)c(S(=O)(=O)NCC(C)C)cc1C(=O)O	0
O=C1C(C2=C(O)c3ccccc3C2=O)=Nc2ccccc21	440*
N#CCCn1ncn(-c2ccccc2)c1=S	173*
O=C(CN1CCCc2ccccc21)NCCc1ccc(Cl)cc1	300*
Cc1cccc(NC(=S)N/C(=N/S(=O)(=O)c2ccccc2)c2ccccc2)c1	-8
CCOC(=O)C1=C(Nc2ccccc2)CC(C)(O)C(C(=O)OCC)C1c1ccc(Cl)cc1 (configuration not stated)	2
CSc1ccc(CN(C)CC(=O)NC(C)c2ccccc2)cc1 (configuration not stated)	7
O=[N+]([O-])c1ccc(-n2cccc2/C=N/Nc2nc(N3CCCCC3)nc(N3CCCCC3)n2)cc1	0
COc1cc2c(cc1NC(=O)CSc1cccc[n+]1[O-])oc1ccccc12	0
COc1ccccc1NS(=O)(=O)c1cc(C)ccc1C	10
CCc1c(C)c(C#N)c2nc3ccccc3n2c1NCC1CCCO1 (configuration not stated)	79*
SMILES	INS promoter act
CCOC(=O)c1cc([N+](=O)[O-])c([N+](=O)[O-])cc1NC(C)=O	3
COc1ccc(N(C(C)C(=O)N/N=C(\C)C(C)(C)C)S(C)(=O)=O)cc1 (configuration not stated)	0
Cc1ccc(S(=O)(=O)N(CC(=O)NN=C2CCN(C)CC2)c2ccc(C(C)C)cc2)cc1	0
COC(=O)c1ccc(NC(=O)C2CC(=O)N(c3ccc(C)cc3)C2)cc1 (configuration not stated)	338
COc1ccccc1N(CC(=O)NCC1CCCO1)C(=O)Cn1nnc(-c2cccs2)n1 (configuration not stated)	-8
CCN(CC)C(=O)c1ccc(C)c(Br)c1	356
O=C(CNC(=O)Cc1ccccc1)NCC(=O)OCC(=O)c1cccc2ccccc12	-7
O=C(c1ccc(NS(=O)(=O)c2cccs2)cc1)N1CCCCC1	-3
O=C(C1=C(O)C(=O)N(CCCN2CCOCC2)C1c1ccccn1)c1cc2ccccc2o1 (configuration not stated)	0
O=C(COC(=O)c1ccccc1Cl)NC(=O)NCc1ccccc1	8
CCOC(=O)CNC(=S)N(Cc1ccccc1)Cc1cccnc1	7
O=C(CCCCCN1C(=O)c2ccccc2C1=O)Nc1ccc2c(c1)OCCO2	0
O=S(=O)(NCc1ccco1)c1cccc(S(=O)(=O)N2CCOCC2)c1	0
CCCCn1c(=O)n(CC(=O)Nc2ccc(OC)c(Cl)c2)c(=O)c2c1nc(CO)n2CCC	5
COCCC(=O)N1CCCC(C(=O)c2ccc(Oc3ccccc3)cc2)C1 (configuration not stated)	542*
COc1ccc2c(C(=O)CN3CCN(c4ccccc4)CC3)c[nH]c2c1	94*
Cc1cccc(N2CCN(C(=O)C3CCN(S(=O)(=O)N4CCOCC4)CC3)CC2)c1C	7
CCN(CC)S(=O)(=O)c1ccc2c(c1)nc(SCC(=O)N1CCOCC1)n2-c1ccccc1OC	0
C/C(=N\NC(=O)CC(C)C)c1ccc(N2CCCCC2)cc1	8
CCOC(=O)c1c(NC(=O)CSc2nc3ccccc3c(=O)n2-c2ccccc2)sc(C(C)=O)c1C	163
O=C(CSc1nc2ccccc2[nH]1)NCCc1ccc(Cl)cc1	4
O=C1NC(=O)/C(=C\c2cn(Cc3ccccc3F)c3ccccc23)N1	0
CCCC(=O)NC(c1ccco1)c1cc([N+](=O)[O-])c2cccnc2c1O (configuration not stated)	7
Cc1nc(CC(C)C)cc(C(=O)N2CCCC(CNS(=O)(=O)c3cccs3)C2)n1 (configuration not stated)	421*
Cn1c(CCNC(=O)c2ccccc2F)nnc1SCc1nc2ccccc2c(=O)[nH]1	-6
CN(C)c1ccc(/C=C/c2ccncc2)cc1	87*
COCCCNC(=O)c1ccc(-c2csc(C)n2)cc1	7
CCN(CC)S(=O)(=O)c1cccc(-c2nnc(SCC(=O)N3CCC(C(=O)O)CC3)n2N)c1	-6
COc1ccc(OC)c(NC(=O)CN2CCC(C(=O)c3ccc(C)cc3)CC2)c1	-83
COc1ccc(N2C(N)=C(C#N)C(c3ccsc3)C3=C2CCCC3=O)c(OC)c1 (configuration not stated)	108

From PubChem BioAssay
